Rows were chosen to be rich in hits. Some 4.4% of all compounds tested hit in one or more screens of this group.
AHR activator – AHR activators, primary screen, cell-based, luminescence, luciferase reporter, human; AID 2796, 2010; 320,000 tested, 2.5% active; activation, % at 5 µM; AHR-responsive luciferase reporter cells; Aryl hydrocarbon receptor (Homo sapiens), P35869; in the data active = activation above about 47%
AI-2 QS mod – Vibrio harveyi AI-2 quorum sensing modulators, primary screen, JMH597 strain, luminescence/OD600 ratio | Vibrio harveyi JMH597 AI-2 luminescence/OD600 ratio, 9 h; active compounds read low; strain lacks LuxN and CqsS sensors; 0 = neutral-control median | activity change, % at 7.5 µM | 300,000 tested, 0.4% active | AID 2094, 2009; in the data active = activity change below about -75%, passing the limit was not always enough;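 note: luminescence divided by OD600 gain over 9 h not by final OD600 alone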
HTR2A ag – mouse Htr2a agonists via beta-arrestin recruitment, primary screen, cell-based, luminescence; activation, % at 7.6 µM; CHO-K1 mHTR2A beta-arrestin complementation; percent of 30 µM serotonin response; 5-hydroxytryptamine receptor 2A (Mus musculus), P35363; 360,000 tested, 0.66% active;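 active = activation above a run cutoff, the mean activation of all tested compounds plus 3 SD, cut at about 14% in these data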
Target sequence (P35363 whole entry, looked up): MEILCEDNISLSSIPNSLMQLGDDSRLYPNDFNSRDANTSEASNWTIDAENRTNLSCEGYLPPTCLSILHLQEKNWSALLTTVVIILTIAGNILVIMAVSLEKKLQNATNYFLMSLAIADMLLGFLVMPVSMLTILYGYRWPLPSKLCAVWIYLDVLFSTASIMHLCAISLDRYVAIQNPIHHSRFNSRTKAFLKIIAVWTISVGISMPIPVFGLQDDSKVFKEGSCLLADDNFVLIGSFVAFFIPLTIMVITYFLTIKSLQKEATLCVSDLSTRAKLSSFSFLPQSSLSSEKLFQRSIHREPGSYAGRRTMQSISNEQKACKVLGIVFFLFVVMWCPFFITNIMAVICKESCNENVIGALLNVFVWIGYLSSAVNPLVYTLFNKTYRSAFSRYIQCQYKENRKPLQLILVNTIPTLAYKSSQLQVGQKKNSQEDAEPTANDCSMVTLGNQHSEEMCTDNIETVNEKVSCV
MsrA inhibitor – bovine MsrA enzyme inhibitors, primary screen, biochemical, absorbance, HTS; Methionine sulfoxide reductase A (Bos taurus); purified bovine MsrA, absorbance read-out; inhibition, % at 15.5 µM; 360,000 tested, 0.75% active; AID 651718, 2012; in the data active = inhibition above about 4.5%
MsrA act – bovine MsrA enzyme activators, primary screen, biochemical, absorbance, HTS; purified bovine MsrA, absorbance read-out; activation, % at 10.6 µM; 360,000 tested, 0.3% active; AID 602163, 2012; Methionine sulfoxide reductase A (Bos taurus); in the data active = activation above about 7.5%
TbMetRS inhib – T. brucei MetRS inhibitors, primary screen, biochemical, luminescence; methionyl-tRNA synthetase (Trypanosoma brucei brucei); 360,000 tested, 0.4% active; purified T. brucei MetRS, ATP depletion, Kinase-Glo luminescence; inhibition, % at 11.9 µM; AID 624268, 2012;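 active = inhibition above a per-plate cutoff of the control wells' mean inhibition plus 3 SD, cut at about 5.5% in these data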
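Measured by: Kinase-Glo luciferase luminescence reporting remaining unconsumed ATP. Material: purified T. brucei MetRS enzyme. Doses: 11.9 µM compound single dose, 0.9% DMSO. Medium: HEPES buffer containing pyrophosphatase, BSA, spermine, DTT. Times: 15 min preincubation, 2 h reaction, all 25 °C. Reagent: methionine, ATP and bulk E. coli tRNA.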
AHR act confirm – AHR activators, confirmation, cell-based, luminescence, luciferase reporter, human | activation, % at 9 µM | AID 2845, 2010 | human cells, AHR-responsive luciferase reporter | 2,300 tested, 87% active | shares compounds with AHR activator; in the data active = activation above about 49%;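 note: HepG2 hepatoma cells carrying a DRE-driven firefly luciferase reporter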
PXR counter – human PXR activators, counter-screen for AHR activator project, cell-based, luciferase luminescence; shares compounds with AHR activator; 2,300 tested, 88% active; activation, % at 11.6 µM; cell-based PXR reporter; in the data active = activation above about 11%;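 note: human hepatoma DPX-2 cells expressing full-length human PXR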
Large screens that a line does not name were inactive (follow-up assays come after a bar, where shown).

O=C(Nc1nc2ccc(Cl)cc2s1)C1CC1	AHR activator 113.8 | AHR act confirm 76.9 | PXR counter 19.3
O=c1c2[nH]c3cccc(Cl)c3c2ncn1Cc1ccncc1	AHR activator 84 | AHR act confirm 74 | PXR counter 19
CN(C)S(=O)(=O)c1cc(C(=O)Nc2ccccc2C(=O)NC2CC2)ccc1Cl	none (no result: AI-2 QS mod)
CSCCC(NC(=O)c1ccccc1)C(=O)NNC(=O)c1csc(N2CCOCC2)n1 (stereo not drawn)	none
CCOC(=O)C(C)N1N=C(/C=C/c2ccc(C)cc2)CCC1=O (stereo not drawn)	none
Cn1c(-c2ccsc2)c(-c2cccs2)c2cc(-c3cccc4[nH]ccc34)ccc21	AHR activator 112 (no result: AI-2 QS mod) | AHR act confirm 101 | PXR counter 79
COc1ccc(NC(=S)N2CCN(C)CC2)cc1	none
OCc1nc2c(ccc3ccccc32)[nH]1	none
CCOC(=O)[C@]12CCCC=C1N(Cc1ccccc1)C(=O)[C@H](CC(=O)NCCCOC)C2	none (no result: AHR activator, AI-2 QS mod, MsrA act)
NS(=O)(=O)c1ccc(CNC(=O)CNC(=O)c2ccc(F)cc2)cc1	none
Cc1ccc(NC(=S)Nc2cccc3ccccc23)cc1F	AHR activator 84 | AHR act confirm 75 | PXR counter 112
CCCCN(C)C(=O)c1cc2cc3cc(OC)ccc3nc2o1	none
C[C@H](NC(=O)[C@@H]1CSC2c3ccccc3C(=O)N21)C(=O)NCCc1ccc(F)cc1 (stereo partly drawn)	AHR activator 96 | AHR act confirm 104 | PXR counter 55
CC(=O)NC1(C(F)(F)F)C(=O)Nc2c1c(=O)n(C)c(=O)n2C (stereo not drawn)	none (no result: AI-2 QS mod)
CCc1ccc(C(=O)CN(C#N)c2nc(C)cc(C)n2)cc1	AHR activator 85 | AHR act confirm 63 | PXR counter 19
O=C1C(=O)c2ccccc2C([O-])=C1[n+]1ccccc1	none
CC(=O)c1c(C)[nH]c(C(=O)Nc2ccc(F)cc2F)c1C	AHR activator 98 | AHR act confirm 131 | PXR counter 38
Nc1ccc(-c2nc3ccccc3[nH]2)cc1	none
Cc1ccc2nc(-c3ccc(-c4cccc(Cl)c4)cc3)c(NCc3ccccc3)n2c1	AHR activator 86 | AHR act confirm inactive | PXR counter 28
O=c1c2ccccc2nc2n1CCc1c-2[nH]c2ccccc12	AHR activator 98.9 (no result: AI-2 QS mod) | AHR act confirm 222.8 | PXR counter 19.6
COc1ccc(Br)cc1C(=O)Nc1ccc(N2CCCC2)cc1	AHR activator 105 | AHR act confirm 148 | PXR counter 18
C[C@H](O)[C@@H]1C(=O)N2CCc3ccc(N4CCN(C)CC4)cc3[C@@H]2C[C@@H]1N(C)C(=O)c1ccco1	none (no result: AHR activator, AI-2 QS mod)
CN(C)c1ccc(/C=N\NC(=O)c2csnn2)cc1	AHR activator 110.9, MsrA inhibitor 7.3 | AHR act confirm 54.5 | PXR counter 10.2
CCn1c2ccccc2c2cc(NC(=O)N3CCOCC3)ccc21	AHR activator 118 | AHR act confirm 99 | PXR counter 109
COc1cc(/C=N/NC(=O)c2cc3ccccc3cc2O)ccc1OCCN1CCCCC1	none
CN1C(=O)/C(=C\c2ccccc2OCc2ccccc2)SC1=S	AHR activator 80.6 | AHR act confirm 87.1 | PXR counter 19.1
O=c1[nH]c2ccccc2nc1-c1ccccc1	AHR activator 101.3 | AHR act confirm 84.0 | PXR counter 11.1
O=C(Cc1cccs1)N/N=C\c1ccc([N+](=O)[O-])s1	none
COc1ccc([C@H]2CC(=O)C=C(c3cccc(C#N)c3)C2)cc1	none (no result: AI-2 QS mod)
COc1ccc(OC)c(NC(=O)c2ccc3c(c2)OCO3)c1	AHR activator 111.6 | AHR act confirm 101.8 | PXR counter 22.4
C[C@H]1COc2cc(N3CCC[C@@H]3CO)ccc2S(=O)(=O)N1	none (no result: AHR activator, AI-2 QS mod)
O=[N+]([O-])c1cc(/C=N/O)ccc1N1CCCC1	none
Cc1c(-c2nc(-c3cccnc3)no2)cccc1[N+](=O)[O-]	AHR activator 88 | AHR act confirm 119 | PXR counter 19
Cc1[nH]c2ccccc2c1/C=N/NC(=O)Nc1ccccc1	AHR activator 94.7 | AHR act confirm 136.1 | PXR counter 45.8
O=C(Cn1nc(-c2ccccc2)oc1=O)OCC(=O)c1ccccc1	none (no result: AI-2 QS mod)
COc1ccc(Br)cc1C(=O)Nc1cccc(NC(=O)c2ccco2)c1	AHR activator 84.4 | AHR act confirm 97.5 | PXR counter 14.8
C/C(=N\NC(=O)c1nnn(-c2nonc2N)c1C(C)C)c1cc(C)sc1C	none
O=C(COC(=O)C12CC3CC(CC(Br)(C3)C1)C2)Nc1cccc(S(=O)(=O)N2CCOCC2)c1	none (no result: AI-2 QS mod)
O=C(CN1c2cccc3cccc(c23)S1(=O)=O)Nc1ccc(S(=O)(=O)N2CCOCC2)cc1	none
COC(=O)c1cc2c(c3c4cc(C)ccc4n(S(=O)(=O)c4cccc(C)c4)c13)C(=O)N(Cc1ccc(C(F)(F)F)cc1)C2	none (no result: AHR activator, AI-2 QS mod, HTR2A ag, MsrA act, TbMetRS inhib)
COc1ccc(-c2nc(C)c(C(C)=O)n2O)cc1	none
O=C(CNC(=O)c1ccccc1F)N/N=C/c1cn[nH]c1-c1ccccc1	AHR activator 139.5 | AHR act confirm 92.2 | PXR counter 18.5
C[C@@H]1C=CCCO[C@]12C(=O)N(Cc1ccc(F)cc1)c1cccc(Br)c12	none (no result: AHR activator, AI-2 QS mod, HTR2A ag, MsrA act, TbMetRS inhib)
CCn1c(C)cc(/C=C2\NC(=O)N(CC(=O)Nc3cccc(C)c3)C2=O)c1C	AHR activator 80.1 | AHR act confirm 77.6 | PXR counter 15.9
Cc1ccc(Nc2nc(N)c([N+](=O)[O-])c(N3CCOCC3)n2)cc1	AHR activator 81 | AHR act confirm 77 | PXR counter 22
O=C(/C=C/c1ccccc1)N1CCN(CCN2C(=O)c3cccc4cccc(c34)C2=O)CC1	AHR activator 102.0 | AHR act confirm 83.3 | PXR counter 51.2
CSc1nc(C(=O)N2CCCC(Nc3ccc(C)c(C)c3)C2)cs1 (stereo not drawn)	AHR activator 108 | AHR act confirm 75 | PXR counter 119
O=C(CN1CCCCC1)Nc1c2c(nc3ccccc13)N(c1ccccc1)CC2	AHR activator 132 | AHR act confirm 107 | PXR counter 38

Bioassay records: PubChem, several laboratories
